According to ChEMBL document CHEMBL4706641, “Novel Carboline Fungal Histone Deacetylase (HDAC) Inhibitors for Combinational Treatment of Azole-Resistant Candidiasis” (J Med Chem, 2021):
Converted amounts (≈) assume the structure as drawn. The source made the active and inactive calls.

Tests used:
Candida albicans [1] = assay: Antifungal activity against Candida albicans 0304103 incubated for 48 hrs by microdilution assay; type: functional
Outline: (§1)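 Checkerboard broth microdilution per CLSI M27-A3 (modified), clinical Candida isolates. Exponential cells in RPMI 1640 (MOPS-buffered) at 10³ cells/mL; fluconazole 0.25–64 μg/mL crossed with test compound 2–64 μg/mL (final). 48 h at 35 °C; OD630 read with background subtracted. MIC80 = 80% growth inhibition; FICI ≤0.5 synergy, >4 antagonism.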

Candida albicans [2] = assay: Synergistic antifungal activity against azole-resistant Candida albicans assessed as potentiation of ITC antifungal activity by measuring ITC incubated for 48 hrs in presence of fluconazole by checkerboard microdilution assay; type: functional
Candida albicans [3] = assay: Synergistic antifungal activity against Candida albicans 0304103 incubated for 48 hrs in presence of fluconazole by microdilution assay; type: functional; outline: as §1
Candida albicans [4] = assay: Synergistic antifungal activity against azole-resistant Candida albicans assessed as potentiation of VRC antifungal activity by measuring VRC incubated for 48 hrs in presence of fluconazole by checkerboard microdilution assay; type: functional
Candida albicans [5] = assay: Synergistic antifungal activity against Candida albicans 0304103 assessed as potentiation of fluconazole antifungal activity by measuring FICI incubated for 48 hrs in presence of fluconazole by checkerboard microdilution assay; type: functional; outline: as §1
Candida albicans [6] = assay: microbe, parasite or virus in culture; type: functional, 0304103
Candida albicans [7] = assay: Antifungal activity against Candida albicans 10061 incubated for 48 hrs by microdilution assay; type: functional; outline: as §1
Candida albicans [8] = assay: Antifungal activity against Candida albicans 4108 incubated for 48 hrs by microdilution assay; type: functional; outline: as §1
Pichia kudriavzevii [9] = assay: Synergistic antifungal activity against Candida krusei 10153 assessed as fluconazole MIC incubated for 48 hrs in presence of fluconazole by microdilution assay (reference value: fluconazole alone MIC = […] ug/ml); type: functional
Candida albicans [10] = assay: Antifungal activity against Candida albicans 9172 incubated for 48 hrs by microdilution assay; type: functional; outline: as §1
Candida albicans [11] = assay: Synergistic antifungal activity against Candida albicans 4108 incubated for 48 hrs in presence of fluconazole by microdilution assay; type: functional; outline: as §1
Candida albicans [12] = assay: Synergistic antifungal activity against Candida albicans 9884 incubated for 48 hrs in presence of fluconazole by microdilution assay; type: functional; outline: as §1
Candida albicans [13] = assay: Synergistic antifungal activity against Candida albicans 10061 assessed as fluconazole MIC incubated for 48 hrs in presence of fluconazole by microdilution assay (reference value: fluconazole alone MIC = >[…] ug/ml); type: functional
Candida albicans [14] = assay: Synergistic antifungal activity against Candida albicans 10061 incubated for 48 hrs in presence of fluconazole by microdilution assay; type: functional; outline: as §1
Pichia kudriavzevii [15] = assay: Antifungal activity against Candida krusei 10153 incubated for 48 hrs by microdilution assay; type: functional; outline: as §1
Candida albicans [16] = assay: Synergistic antifungal activity against Candida albicans 4108 assessed as fluconazole MIC incubated for 48 hrs in presence of fluconazole by microdilution assay (reference value: fluconazole alone MIC = >[…] ug/ml); type: functional
Candida albicans [17] = assay: Synergistic antifungal activity against Candida albicans 9884 assessed as fluconazole MIC incubated for 48 hrs in presence of fluconazole by microdilution assay (reference value: fluconazole alone MIC = >[…] ug/ml); type: functional
Candida albicans [18] = assay: Synergistic antifungal activity against Candida albicans 9172 incubated for 48 hrs in presence of fluconazole by microdilution assay; type: functional; outline: as §1
Candida albicans [19] = assay: Antifungal activity against Candida albicans 9884 incubated for 48 hrs by microdilution assay; type: functional; outline: as §1
Candida albicans [20] = assay: Synergistic antifungal activity against Candida albicans 9172 assessed as fluconazole MIC incubated for 48 hrs in presence of fluconazole by microdilution assay (reference value: fluconazole alone MIC = >[…] ug/ml); type: functional
Pichia kudriavzevii [21] = assay: Synergistic antifungal activity against Candida krusei 10153 incubated for 48 hrs in presence of fluconazole by microdilution assay; type: functional; outline: as §1
Cryptococcus neoformans = assay: Antifungal activity against Cryptococcus neoformans; type: functional
Candida albicans [22] = assay: Effect on CDR2 mRNA expression in Candida albicans 0304103 at 32 ug/ml incubated for 24 hrs by RT-PCR analysis; type: functional; details: dose 32.0 µg/ml
Outline: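 C. albicans 0304103 was started at 1 × 10⁶ cells/mL and treated with DMSO control, fluconazole 32 μg/mL, test compound 32 μg/mL, or both. Cultures were held in YEPD at 35 °C for 24 h, then total RNA was extracted and reverse-transcribed. Real-time PCR ran 40 cycles. Fold change was calculated by 2^−ΔΔCt against ACT1.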

Candida albicans [23] = assay: Antifungal activity against Candida albicans 0304103 infected in ICR mouse model of candidiasis assessed as reduction in fungal invasion by measuring clusters of fungal infiltration in renal pelvis at 1 mg/kg, ip dosed 24 hrs post infection and measured after 5 days by H and E staining based microscopical analysis; type: functional, organism-based; details: time 5.0 day
Candida albicans [24] = assay: Antifungal activity against Candida albicans 0304103 at 64 ug/ml incubated for 48 hrs by microdilution assay; type: functional, organism-based; details: dose 64.0 µg/ml
Outline: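 Checkerboard microdilution adapted from CLSI M27-A3. Exponential-phase cells resuspended at 10³ cells/mL in RPMI 1640 buffered with 0.165 M MOPS. Final concentrations were fluconazole 0.25–64 μg/mL and test compound 2–64 μg/mL. Plates were held 48 h at 35 °C and read at OD630 with background subtracted. MIC80 was used, and the FICI cut-offs were synergy ≤0.5 and antagonism >4.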

Candida albicans [25] = assay: Antifungal activity against Candida albicans 0304103 infected in ICR mouse model of candidiasis assessed as reduction in morphological changes of budded-to-hyphal transition at 1 mg/kg, ip dosed 24 hrs post infection and measured after 5 days by H and E staining based microscopical analysis; type: functional, organism-based; details: time 5.0 day
Candida albicans [26] = assay: Antifungal activity against Candida albicans 0304103 infected in ICR mouse model of candidiasis assessed as reduction in kidney fungal burden at 1 mg/kg, ip dosed 24 hrs post infection and measured after 5 days; type: functional, organism-based; details: time 5.0 day
Candida albicans [27] = assay: Induction of morphological changes in Candida albicans assessed as reduction in morphological conversion from yeast to hypha forms at 32 ug/ml incubated for 3 hrs by inverse fluorescence microscopy; type: functional, organism-based; details: dose 32.0 µg/ml
Outline: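 Exponential-phase C. albicans were suspended in Spider medium ([…], 2% NaHCO₃, […]) at 2 × 10⁶ cells/mL. Drugs were added alone or combined, with DMSO as control. After 3 h at 37 °C, cells were imaged by inverted fluorescence microscopy. Three independent experiments were run.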

Candida albicans [28] = assay: Inhibition of biofilm formation in Candida albicans 0304103 at 2 to 32 ug/ml incubated for 24 hrs by XTT reduction assay; type: functional, organism-based; details: dose 2-32 µg/ml
Outline: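 C. albicans 0304103 at 1.0 × 10⁶ CFU/mL in RPMI 1640 was allowed to adhere for 90 min at 37 °C, then washed with PBS. Fresh medium was added with fluconazole 2–32 μg/mL and/or test compound 0.12–64 μg/mL, followed by 24 h at 37 °C. Biofilm was measured semiquantitatively by XTT reduction at OD490. Three independent experiments were run.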

[29] = Candida albicans, 0304103, read-out: MIC80
[30] = Candida albicans, 0304103, time 48 hrs, read-out: MIC80

SMILES | MIC80 (Candida albicans [1]; [29]) | fractional inhibitory concentration index (FICI) (Candida albicans [2]) | MIC80 (Candida albicans [3]) | fractional inhibitory concentration index (FICI) (Candida albicans [4]) | fractional inhibitory concentration index (FICI) (Candida albicans [5]) | MIC80 (Candida albicans [6]; [30]) | other results
O=C(Cc1ccc(OCCCn2c3c(c4ccccc42)CCNC3)cc1)NO | > 64 µg/mL | 0.035 | 4 µg/mL | 0.035 | 0.07 | 0.5 µg/mL (≈ 1.32 µM) | –
CN1CCc2c(c3ccccc3n2Cc2ccc(C(=O)NO)cc2)C1 [TUBASTATIN A] | – | – | – | – | – | – | MIC80 (Candida albicans [7]): > 64 µg/mL; MIC80 (Candida albicans [8]): > 64 µg/mL; MIC80 (Pichia kudriavzevii [9]): 32 µg/mL; MIC80 (Candida albicans [10]): > 64 µg/mL; MIC80 (Candida albicans [11]): 8 µg/mL; MIC80 (Candida albicans [12]): 4 µg/mL; MIC80 (Candida albicans [13]): 0.5 µg/mL; MIC80 (Candida albicans [14]): 2 µg/mL; MIC80 (Pichia kudriavzevii [15]): > 64 µg/mL; MIC80 (Candida albicans [16]): 0.5 µg/mL; MIC80 (Candida albicans [17]): 1 µg/mL; MIC80 (Candida albicans [18]): 16 µg/mL; MIC80 (Candida albicans [19]): > 64 µg/mL; MIC80 (Candida albicans [20]): 0.5 µg/mL; MIC80 (Pichia kudriavzevii [21]): 64 µg/mL
O=C(Cc1ccc(OCCCn2c3c(c4c(Cl)cccc42)CCNC3)cc1)NO | > 64 µg/mL | 0.035 | 2 µg/mL | 0.035 | 0.039 | 0.5 µg/mL (≈ 1.21 µM) | –
COc1ccc2c(c1)c1c(n2CCCOc2ccc(CC(=O)NO)cc2)CNCC1 | > 64 µg/mL | 0.035 | 8 µg/mL | 0.035 | 0.13 | 0.5 µg/mL (≈ 1.22 µM) | –
O=C(Cc1ccc(OCCCn2c3c(c4ccc(F)cc42)CCNC3)cc1)NO | > 64 µg/mL | 0.035 | 2 µg/mL | 0.035 | 0.047 | 1 µg/mL (≈ 2.52 µM) | –
O=C(Cc1ccc(OCCCn2c3c(c4cc(F)ccc42)CCNC3)cc1)NO | > 64 µg/mL | 0.035 | 2 µg/mL | 0.035 | 0.062 | 2 µg/mL (≈ 5.03 µM) | –
O=C(Cc1ccc(OCCCn2c3c(c4c(Br)cccc42)CCNC3)cc1)NO | > 64 µg/mL | 0.035 | 4 µg/mL | 0.035 | 0.066 | 0.25 µg/mL (≈ 0.545 µM) | –
O=C(Cc1ccc(OCCCn2c3c(c4ccc(Br)cc42)CCNC3)cc1)NO | > 64 µg/mL | 0.035 | 2 µg/mL | 0.035 | 0.039 | 0.5 µg/mL (≈ 1.09 µM) | –
Clc1ccc(OCCCn2c3c(c4cc(Cl)ccc42)CCNC3)cc1.O=C(O)C(F)(F)F | – | – | – | – | – | – | MIC80 (Cryptococcus neoformans): 0.25 µg/mL
O=C(Cc1ccc(OCCCn2c3c(c4cc(Br)ccc42)CCNC3)cc1)NO | 64 µg/mL (≈ 140 µM) | 0.035 | 2 µg/mL | 0.035 | 0.035 | 0.25 µg/mL (≈ 0.545 µM) | –
O=C(Cc1ccc(OCCCn2c3c(c4ccc(Cl)cc42)CCNC3)cc1)NO | 64 µg/mL (≈ 155 µM) | 0.035 | 2 µg/mL | 0.035 | 0.047 | 1 µg/mL (≈ 2.42 µM) | –
OC(Cn1cncn1)(Cn1cncn1)c1ccc(F)cc1F [FLUCONAZOLE] | > 64 µg/mL | – | – | – | – | – | MIC80 (Candida albicans [7]): > 64 µg/mL; MIC80 (Candida albicans [8]): > 64 µg/mL; Activity (Candida albicans [22]): inactive; MIC80 (Candida albicans [10]): > 64 µg/mL; Activity (Candida albicans [23]): inactive; Activity (Candida albicans [24]): inactive; MIC80 (Pichia kudriavzevii [15]): 64 µg/mL (≈ 209 µM); Activity (Candida albicans [25]): inactive; MIC80 (Candida albicans [19]): > 64 µg/mL; Activity (Candida albicans [26]): inactive; Activity (Candida albicans [27]): inactive; inhibition (Candida albicans [28]): inactive
O=C(CCCCCCC(=O)Nc1ccccc1)NO [VORINOSTAT] | – | – | – | – | – | – | MIC80 (Candida albicans [1]): >64 µg/mL; MIC80 (Candida albicans [6]; 48 h): 0.25 µg/mL (≈ 0.946 µM)
Cc1ccc2c(c1)c1c(n2CCCOc2ccc(CC(=O)NO)cc2)CNCC1 | > 64 µg/mL | 0.035 | 4 µg/mL | 0.035 | 0.078 | 1 µg/mL (≈ 2.54 µM) | –
COc1cccc2c3c(n(CCCOc4ccc(CC(=O)NO)cc4)c12)CNCC3 | > 64 µg/mL | 0.035 | 2 µg/mL | 0.035 | 0.047 | 1 µg/mL (≈ 2.44 µM) | –
